Measured values as given in ChEMBL document CHEMBL5154695, “Design, synthesis and biological evaluation of P2-modified proline analogues targeting the HtrA serine protease in Chlamydia” (Eur J Med Chem, 2022).
Activity calls are given as the source filed them.

Tests used:
[1] = target: T1, Probable periplasmic serine endoprotease DegP-like (Chlamydia trachomatis, UniProt P18584); assay: Inhibition of recombinant Chlamydia trachomatis HtrA serine protease using MeOCoum-ENLHLPLPI1F-D as substrate measured after 30 mins
T1 sequence (P18584 whole entry): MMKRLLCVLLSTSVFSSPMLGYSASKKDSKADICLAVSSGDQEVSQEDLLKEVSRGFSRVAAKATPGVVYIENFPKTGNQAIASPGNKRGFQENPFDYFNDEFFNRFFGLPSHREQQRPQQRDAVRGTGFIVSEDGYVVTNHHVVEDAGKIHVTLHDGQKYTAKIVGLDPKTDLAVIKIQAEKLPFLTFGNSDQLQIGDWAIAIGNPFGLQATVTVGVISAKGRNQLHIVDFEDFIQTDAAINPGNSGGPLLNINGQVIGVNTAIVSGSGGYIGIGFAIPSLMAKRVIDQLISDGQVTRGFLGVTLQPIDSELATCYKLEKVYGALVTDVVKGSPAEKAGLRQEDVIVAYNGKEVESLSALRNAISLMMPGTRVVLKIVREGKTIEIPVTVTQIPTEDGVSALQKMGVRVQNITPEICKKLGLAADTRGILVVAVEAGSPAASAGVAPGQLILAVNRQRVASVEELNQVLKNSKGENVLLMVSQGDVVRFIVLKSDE

Chlamydia trachomatis [2] = assay: Antibacterial activity against Chlamydia trachomatis D/UW-3/Cx infected in human HEp-2 cells assessed as reduction in bacterial titer below threshold at 50 uM administered at 16 hrs post infection and measured 44 hrs post infection; type: functional, organism-based; settings: time 28.0 hrs
In short: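 C. trachomatis D (D/UW-3/Cx) in monolayers seeded 20,000 cells/well 24 h before infection; synchronised at 500 × g, 28 °C, 30 min; treated at 16 h PI (25, 50, 100 µM, triplicate) beside 1% v/v DMSO and media controls; harvested 44 h PI, passaged onto fresh monolayers, fixed, stained; IFU/mL compared against limit of detection.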

Chlamydia pecorum [3] = assay: Antibacterial activity against Chlamydia pecorum MC/MarsBar infected in human HEp-2 cells assessed as reduction in bacterial titre at 25 uM administered at 16 hrs post infection and measured 44 hrs post infection; type: functional, organism-based; settings: time 28.0 hrs
HEp-2 [4] = assay: Cytotoxicity against human HEp-2 cells assessed as reduction in cell viability by measuring MTS reduction at 25 uM measured after 24 hrs by MTS assay relative to control; type: toxicity, cell-based; settings: hep-2, 24 h
In short: (§1)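 HEp-2 cells plated at 5000/well, treated 24 h after plating with 25 or 100 µM inhibitor, 1% v/v DMSO or medium alone, triplicate; after 24 h exposure, MTS/PMS added for 4 h and A490 read; viability expressed relative to DMSO control; mean ± SEM, n = 3.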

HEp-2 [5] = assay: Cytotoxicity against human HEp-2 cells assessed as loss of cell integrity by measuring cytosolic LDH release at 25 to 100 uM […] by LDH assay; type: toxicity, cell-based; settings: hep-2, 100 µM, dose 25-100 µM
In short: (§2)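 HEp-2 cells at 5000/well, dosed 24 h after plating with 25 or 100 µM, 1% v/v DMSO or medium, triplicate; after 8 h treatment supernatant taken, incubated 30 min with CytoTox reagent then stop solution, A490 read; maximum release from untreated cells lysed with 0.8% v/v Triton X-100 45 min before harvest; extracellular LDH as % of maximum; n = 3.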

Chlamydia trachomatis [6] = assay: Antibacterial activity against Chlamydia trachomatis D/UW-3/Cx infected in human HEp-2 cells assessed as reduction in bacterial titer at 25 to 100 uM administered at 16 hrs post infection and measured 44 hrs post infection; type: functional, organism-based; settings: dose 25-100 µM, time 28.0 hrs
HEp-2 [7] = assay: Cytotoxicity against human HEp-2 cells assessed as reduction in cell viability measured after 24 hrs by MTS assay; type: toxicity, cell-based; settings: hep-2, 24 h; in short: as §1
Chlamydia pecorum [8] = assay: Antibacterial activity against Chlamydia pecorum MC/MarsBar infected in human HEp-2 cells assessed as reduction in bacterial titre at 25 to 100 uM administered at 16 hrs post infection and measured 44 hrs post infection; type: functional, organism-based; settings: dose 25-100 µM, time 28.0 hrs
[9] = target: T2, Probable periplasmic serine endoprotease DegP-like (Chlamydia trachomatis) (UniProt P18584); assay: Potency index, ratio of JO146 IC50 to test compound IC50 for inhibition of recombinant Chlamydia trachomatis HtrA serine protease using MeOCoum-ENLHLPLPI1F-D as substrate measured after 30 mins
T2 sequence (whole entry): T1 sequence (P18584 whole entry)

[10] = Cytotoxicity against human HEp-2 cells assessed as cell viability at 100 uM measured after 24 hrs by MTS assay relative to control; type: toxicity, cell-based; settings: read-out: Activity; in short: as §1
HEp-2 [11] = assay: Cytotoxicity against human HEp-2 cells assessed as loss of cell integrity by measuring cytosolic LDH release at 100 uM […] by LDH assay; type: toxicity, cell-based; settings: hep-2, 100 µM; in short: as §2
HEp-2 [12] = assay: Cytotoxicity against human HEp-2 cells assessed as loss of cell integrity by measuring cytosolic LDH release at 25 to 100 uM […] by LDH assay relative to control; type: toxicity, cell-based; settings: hep-2, 100 µM, dose 25-100 µM; in short: as §2
[13] = Cytotoxicity against human HEp-2 cells assessed as cell viability at 25 to 100 uM measured after 24 hrs by MTS assay relative to control; type: toxicity, cell-based; settings: dose 25-100 µM, read-out: Activity; in short: as §1

SMILES | IC50 [1] [µM] | Activity (HEp-2 [4]) [%] | Activity (HEp-2 [5]) | Activity (HEp-2 [7]) | other results
CC(C)C(NC(=O)[C@@H]1C[C@@H](c2ccccc2)CN1C(=O)[C@@H](NC(=O)OC(C)(C)C)C(C)(C)C)P(=O)(Oc1ccccc1)Oc1ccccc1 (mixture of isomers) | 59.5 | < 30 | Non-Toxic | – | Activity (Chlamydia trachomatis [2]): Active; Activity (Chlamydia pecorum [3]): Active
CC(C)C(NC(=O)[C@@H]1C[C@@H](n2cc(CO)nn2)CN1C(=O)[C@@H](NC(=O)OC(C)(C)C)C(C)(C)C)P(=O)(Oc1ccccc1)Oc1ccccc1 (mixture of isomers) | 79.7 | – | – | Non-Toxic | Activity (Chlamydia trachomatis [6]): Active
CC(C)C(NC(=O)[C@@H]1C[C@H](n2cc(CO)nn2)CN1C(=O)[C@@H](NC(=O)OC(C)(C)C)C(C)(C)C)P(=O)(Oc1ccccc1)Oc1ccccc1 (mixture of isomers) | – | – | – | Non-Toxic | –
CC(=O)O[C@@H]1C[C@@H](C(=O)NC(C(C)C)P(=O)(Oc2ccccc2)Oc2ccccc2)N(C(=O)[C@@H](NC(=O)OC(C)(C)C)C(C)(C)C)C1 (mixture of isomers) | 3.86 | < 30 | Non-Toxic | – | Activity (Chlamydia trachomatis [2]): Active; Activity (Chlamydia pecorum [3]): Active
CC(C)C(NC(=O)[C@@H]1C[C@@H](n2nnc(O)c2O)CN1C(=O)[C@@H](NC(=O)OC(C)(C)C)C(C)(C)C)P(=O)(Oc1ccccc1)Oc1ccccc1 (mixture of isomers) | – | – | – | Non-Toxic | –
CC(C)C(NC(=O)[C@@H]1C[C@H](n2nncc2C(C)(C)O)CN1C(=O)[C@@H](NC(=O)OC(C)(C)C)C(C)(C)C)P(=O)(Oc1ccccc1)Oc1ccccc1 (mixture of isomers) | 30.3 | – | – | Non-Toxic | Activity (Chlamydia pecorum [8]): Active; Activity (Chlamydia trachomatis [6]): Active
CC(C)C(NC(=O)[C@@H]1C[C@@H](n2cc(C(N)=O)nn2)CN1C(=O)[C@@H](NC(=O)OC(C)(C)C)C(C)(C)C)P(=O)(Oc1ccccc1)Oc1ccccc1 (mixture of isomers) | – | – | – | Non-Toxic | –
CC(C)C(NC(=O)[C@@H]1C[C@@H](n2nncc2C(N)=O)CN1C(=O)[C@@H](NC(=O)OC(C)(C)C)C(C)(C)C)P(=O)(Oc1ccccc1)Oc1ccccc1 (mixture of isomers) | – | – | – | Non-Toxic | Activity (Chlamydia pecorum [8]): Active; Activity (Chlamydia trachomatis [6]): Active
CC(C)C(NC(=O)[C@@H]1C[C@H](n2nnc(O)c2O)CN1C(=O)[C@@H](NC(=O)OC(C)(C)C)C(C)(C)C)P(=O)(Oc1ccccc1)Oc1ccccc1 (mixture of isomers) | 23 | – | – | Non-Toxic | –
CC(C)C(NC(=O)[C@@H]1C[C@@H](O)CN1C(=O)[C@@H](NC(=O)OC(C)(C)C)C(C)(C)C)P(=O)(Oc1ccccc1)Oc1ccccc1 (mixture of isomers) | 14.2 | < 30 | Non-Toxic | – | –
CC(C)C(NC(=O)[C@@H]1CCCN1C(=O)[C@@H](NC(=O)OC(C)(C)C)C(C)(C)C)P(=O)(Oc1ccccc1)Oc1ccccc1 (some centres not stated) | 15.9 | – | – | – | Ratio IC50 [9]: 1.38
CC(C)C(NC(=O)[C@@H]1C[C@H](O)CN1C(=O)[C@@H](NC(=O)OC(C)(C)C)C(C)(C)C)P(=O)(Oc1ccccc1)Oc1ccccc1 (mixture of isomers) | 48.7 | < 30 | Non-Toxic | – | –
CC(C)C(NC(=O)[C@@H]1CCCN1C(=O)[C@@H](NC(=O)OC(C)(C)C)C(C)C)P(=O)(Oc1ccccc1)Oc1ccccc1 (some centres not stated) | 21.9 | – | – | – | –
CC(C)C(NC(=O)[C@@H]1C[C@@H](n2cc(C(C)(C)O)nn2)CN1C(=O)[C@@H](NC(=O)OC(C)(C)C)C(C)(C)C)P(=O)(Oc1ccccc1)Oc1ccccc1 (mixture of isomers) | 71.6 | – | – | Non-Toxic | –
CC(C)C(NC(=O)[C@@H]1C[C@@H](OC(=O)CCN)CN1C(=O)[C@@H](NC(=O)OC(C)(C)C)C(C)(C)C)P(=O)(Oc1ccccc1)Oc1ccccc1 (mixture of isomers) | 15.3 | < 30 | Non-Toxic | – | –
CC(C)C(NC(=O)[C@@H]1C[C@@H](n2nncc2C(C)(C)O)CN1C(=O)[C@@H](NC(=O)OC(C)(C)C)C(C)(C)C)P(=O)(Oc1ccccc1)Oc1ccccc1 (mixture of isomers) | 95.7 | – | – | Non-Toxic | Activity (Chlamydia trachomatis [6]): Active
CC(C)C(NC(=O)[C@@H]1CCCCN1C(=O)[C@@H](NC(=O)OC(C)(C)C)C(C)(C)C)P(=O)(Oc1ccccc1)Oc1ccccc1 (mixture of isomers) | 81.8 | < 30 | Non-Toxic | – | Activity (Chlamydia trachomatis [2]): Active; Activity (Chlamydia pecorum [3]): Active; viability at 24 h, 100 µM [10]: 50%; Activity (HEp-2 [11]): Non-Toxic
CC(C)C(NC(=O)[C@@H]1C[C@@H](C2CCCCC2)CN1C(=O)[C@@H](NC(=O)OC(C)(C)C)C(C)(C)C)P(=O)(Oc1ccccc1)Oc1ccccc1 (mixture of isomers) | 163 | – | – | – | Activity (HEp-2 [12]): 80%; Activity (Chlamydia trachomatis [2]): Active; Activity (Chlamydia pecorum [3]): Active; viability at 24 h, up to 100 µM [13]: 10%
CC(C)C(NC(=O)[C@@H]1C[C@@H](OC(=O)CN)CN1C(=O)[C@@H](NC(=O)OC(C)(C)C)C(C)(C)C)P(=O)(Oc1ccccc1)Oc1ccccc1 (mixture of isomers) | 13.9 | < 30 | Non-Toxic | – | –
